According to ChEMBL document CHEMBL1125554, “Studies on pyridonecarboxylic acids. 1. Synthesis and antibacterial evaluation of 7-substituted-6-halo-4-oxo-4H-[1,3]thiazeto[3,2-a]quinoline-3-carboxylic acids” (J Med Chem, 1992):
Converted amounts (≈) assume the structure as drawn.

How the values were obtained:
Type in all cases: functional
Escherichia coli = experiment: In vitro antibacterial activity against Escherichia coli NIH JC-2
Method in brief: (§1)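 MIC (μg/mL) by 2-fold agar dilution on Sensitivity Test agar, following the Japan Society of Chemotherapy MIC Committee method. Inocula were about 10⁶ cfu/mL. Growth was read after 20 h incubation at 37 °C.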

Klebsiella pneumoniae = experiment: In vitro antibacterial activity against Klebsiella pneumoniae K-1966; method in brief: as §1
Shigella flexneri = experiment: In vitro antibacterial activity against Shigella flexneri 2a EW-10; method in brief: as §1
Micrococcus luteus = experiment: In vitro antibacterial activity against Micrococcus luteus ATCC 9341; method in brief: as §1
Pseudomonas aeruginosa = experiment: In vitro antibacterial activity against Pseudomonas aeruginosa E-2; method in brief: as §1
Staphylococcus aureus = experiment: In vitro antibacterial activity against Staphylococcus aureus 209P JC-1; method in brief: as §1
Serratia marcescens = experiment: In vitro antibacterial activity against Serratia marcescens IFO 3736; method in brief: as §1
[1] = Escherichia coli, read-out: MIC
[2] = Klebsiella pneumoniae, read-out: MIC
[3] = Shigella flexneri, read-out: MIC
[4] = Micrococcus luteus, ATCC 9341, read-out: MIC
[5] = Pseudomonas aeruginosa, read-out: MIC
[6] = Staphylococcus aureus, read-out: MIC
[7] = Serratia marcescens, IFO 3736, read-out: MIC

| Structure (SMILES) | MIC (Escherichia coli; [1]) | MIC (Klebsiella pneumoniae; [2]) | MIC (Shigella flexneri; [3]) | MIC (Micrococcus luteus; [4]) | MIC (Pseudomonas aeruginosa; [5]) | MIC (Staphylococcus aureus; [6]) | MIC (Serratia marcescens; [7]) | MIC (Escherichia coli) | MIC (Klebsiella pneumoniae) | MIC (Shigella flexneri) | MIC (Micrococcus luteus) | MIC (Pseudomonas aeruginosa) | MIC (Staphylococcus aureus) | MIC (Serratia marcescens) |
| --- | --- | --- | --- | --- | --- | --- | --- | --- | --- | --- | --- | --- | --- | --- |
| C=CCN1CCN(c2cc3c(cc2F)c(=O)c(C(=O)O)c2n3C(C)S2)CC1 (configuration not stated) | 0.05 µg/mL (≈ 0.128 µM) | 0.05 µg/mL (≈ 0.128 µM) | 0.025 µg/mL (≈ 0.0642 µM) | 1.56 µg/mL (≈ 4.01 µM) | 0.78 µg/mL (≈ 2 µM) | 0.05 µg/mL (≈ 0.128 µM) | 0.19 µg/mL (≈ 0.488 µM) | – | – | – | – | – | – | – |
| O=C(O)c1c2n(c3cc(N4CCNCC4)c(F)cc3c1=O)C(c1ccccc1F)S2 (configuration not stated) | 0.39 µg/mL (≈ 0.908 µM) | 0.78 µg/mL (≈ 1.82 µM) | 0.78 µg/mL (≈ 1.82 µM) | 12.5 µg/mL (≈ 29.1 µM) | 3.13 µg/mL (≈ 7.29 µM) | 1.56 µg/mL (≈ 3.63 µM) | 12.5 µg/mL (≈ 29.1 µM) | – | – | – | – | – | – | – |
| CC1Sc2c(C(=O)O)c(=O)c3cc(F)c(N4CCCC4)cc3n21 (configuration not stated) | 0.2 µg/mL (≈ 0.598 µM) | 0.1 µg/mL (≈ 0.299 µM) | 0.1 µg/mL (≈ 0.299 µM) | 0.78 µg/mL (≈ 2.33 µM) | 0.39 µg/mL (≈ 1.17 µM) | 0.05 µg/mL (≈ 0.15 µM) | 0.78 µg/mL (≈ 2.33 µM) | – | – | – | – | – | – | – |
| CCC1Sc2c(C(=O)O)c(=O)c3cc(F)c(N4CCN(C)CC4)cc3n21 (configuration not stated) | – | – | – | – | – | 0.2 µg/mL (≈ 0.53 µM) | 0.78 µg/mL (≈ 2.07 µM) | – | – | – | – | – | – | – |
| CC(=O)N1CCN(c2cc3c(cc2F)c(=O)c(C(=O)O)c2n3C(C)S2)CC1 (configuration not stated) | 0.78 µg/mL (≈ 1.99 µM) | 0.39 µg/mL (≈ 0.996 µM) | 0.39 µg/mL (≈ 0.996 µM) | 3.13 µg/mL (≈ 8 µM) | 6.25 µg/mL (≈ 16 µM) | 0.2 µg/mL (≈ 0.511 µM) | 1.56 µg/mL (≈ 3.99 µM) | – | – | – | – | – | – | – |
| CC1Sc2c(C(=O)O)c(=O)c3cc(F)c(N4CCN(Cc5ccc(N)cc5)CC4)cc3n21 (configuration not stated) | 0.2 µg/mL (≈ 0.44 µM) | 0.2 µg/mL (≈ 0.44 µM) | 0.1 µg/mL (≈ 0.22 µM) | 0.39 µg/mL (≈ 0.858 µM) | 3.13 µg/mL (≈ 6.89 µM) | 0.05 µg/mL (≈ 0.11 µM) | 1.56 µg/mL (≈ 3.43 µM) | – | – | – | – | – | – | – |
| CC1Sc2c(C(=O)O)c(=O)c3cc(F)c(N4CCOCC4)cc3n21 (configuration not stated) | 0.1 µg/mL (≈ 0.285 µM) | 0.1 µg/mL (≈ 0.285 µM) | 0.1 µg/mL (≈ 0.285 µM) | 1.56 µg/mL (≈ 4.45 µM) | 0.39 µg/mL (≈ 1.11 µM) | 0.1 µg/mL (≈ 0.285 µM) | 0.39 µg/mL (≈ 1.11 µM) | – | – | – | – | – | – | – |
| O=C(O)c1c2n(c3cc(N4CCNCC4)c(F)cc3c1=O)C(c1ccc(F)cc1)S2 (configuration not stated) | 0.025 µg/mL (≈ 0.0582 µM) | 0.0125 µg/mL (≈ 0.0291 µM) | 0.025 µg/mL (≈ 0.0582 µM) | 1.56 µg/mL (≈ 3.63 µM) | 0.39 µg/mL (≈ 0.908 µM) | 0.2 µg/mL (≈ 0.466 µM) | 0.39 µg/mL (≈ 0.908 µM) | – | – | – | – | – | – | – |
| CC1Sc2c(C(=O)O)c(=O)c3cc(F)c(N4CCSCC4)cc3n21 (configuration not stated) | 0.2 µg/mL (≈ 0.546 µM) | 0.2 µg/mL (≈ 0.546 µM) | 0.1 µg/mL (≈ 0.273 µM) | 0.78 µg/mL (≈ 2.13 µM) | 0.39 µg/mL (≈ 1.06 µM) | 0.025 µg/mL (≈ 0.0682 µM) | 0.39 µg/mL (≈ 1.06 µM) | – | – | – | – | – | – | – |
| CN1CCN(c2cc3c(cc2F)c(=O)c(C(=O)O)c2n3C(c3ccccc3)S2)CC1 (configuration not stated) | 0.2 µg/mL (≈ 0.47 µM) | 0.2 µg/mL (≈ 0.47 µM) | 0.2 µg/mL (≈ 0.47 µM) | 6.25 µg/mL (≈ 14.7 µM) | 1.56 µg/mL (≈ 3.67 µM) | 0.39 µg/mL (≈ 0.917 µM) | 0.39 µg/mL (≈ 0.917 µM) | – | – | – | – | – | – | – |
| CC1Sc2c(C(=O)O)c(=O)c3cc(F)c(N4CCNC(=O)C4)cc3n21 (configuration not stated) | 0.39 µg/mL (≈ 1.07 µM) | 0.2 µg/mL (≈ 0.55 µM) | 0.1 µg/mL (≈ 0.275 µM) | 3.13 µg/mL (≈ 8.61 µM) | 6.25 µg/mL (≈ 17.2 µM) | 0.39 µg/mL (≈ 1.07 µM) | 3.13 µg/mL (≈ 8.61 µM) | – | – | – | – | – | – | – |
| CC(C)N1CCN(c2cc3c(cc2F)c(=O)c(C(=O)O)c2n3C(C)S2)CC1 (configuration not stated) | 0.2 µg/mL (≈ 0.511 µM) | 0.025 µg/mL (≈ 0.0639 µM) | 0.025 µg/mL (≈ 0.0639 µM) | 3.13 µg/mL (≈ 8 µM) | 1.56 µg/mL (≈ 3.99 µM) | 0.05 µg/mL (≈ 0.128 µM) | 0.39 µg/mL (≈ 0.996 µM) | – | – | – | – | – | – | – |
| CCN1CCN(c2cc3c(cc2F)c(=O)c(C(=O)O)c2n3C(C)S2)CC1 (configuration not stated) | 0.05 µg/mL (≈ 0.132 µM) | 0.05 µg/mL (≈ 0.132 µM) | 0.025 µg/mL (≈ 0.0662 µM) | 1.56 µg/mL (≈ 4.13 µM) | 0.78 µg/mL (≈ 2.07 µM) | 0.1 µg/mL (≈ 0.265 µM) | 0.1 µg/mL (≈ 0.265 µM) | – | – | – | – | – | – | – |
| CC1Sc2c(C(=O)O)c(=O)c3cc(F)c(N4CCN(CCO)CC4)cc3n21 (configuration not stated) | 0.1 µg/mL (≈ 0.254 µM) | 0.1 µg/mL (≈ 0.254 µM) | 0.05 µg/mL (≈ 0.127 µM) | 0.78 µg/mL (≈ 1.98 µM) | 1.56 µg/mL (≈ 3.97 µM) | 0.1 µg/mL (≈ 0.254 µM) | 0.39 µg/mL (≈ 0.991 µM) | – | – | – | – | – | – | – |
| O=C(O)c1c2n(c3cc(N4CCNCC4)c(F)cc3c1=O)C(c1ccccc1)S2 (configuration not stated) | 0.025 µg/mL (≈ 0.0608 µM) | 0.025 µg/mL (≈ 0.0608 µM) | 0.025 µg/mL (≈ 0.0608 µM) | 3.13 µg/mL (≈ 7.61 µM) | 0.2 µg/mL (≈ 0.486 µM) | 0.2 µg/mL (≈ 0.486 µM) | 0.05 µg/mL (≈ 0.122 µM) | – | – | – | – | – | – | – |
| CC1Sc2c(C(=O)O)c(=O)c3cc(F)c(-n4ccnc4)cc3n21 (configuration not stated) | 0.2 µg/mL (≈ 0.604 µM) | 0.1 µg/mL (≈ 0.302 µM) | 0.1 µg/mL (≈ 0.302 µM) | 6.25 µg/mL (≈ 18.9 µM) | 3.13 µg/mL (≈ 9.45 µM) | 0.39 µg/mL (≈ 1.18 µM) | 0.78 µg/mL (≈ 2.35 µM) | – | – | – | – | – | – | – |
| CC1Sc2c(C(=O)O)c(=O)c3cc(F)c(N4CCNCC4)cc3n21 (stereo in doubt; 29a) [ULIFLOXACIN] | – | – | – | – | – | – | – | 0.0125 µg/mL (≈ 0.0358 µM) | 0.006 µg/mL (≈ 0.0172 µM) | 0.006 µg/mL (≈ 0.0172 µM) | 0.78 µg/mL (≈ 2.23 µM) | 0.2 µg/mL (≈ 0.572 µM) | 0.05 µg/mL (≈ 0.143 µM) | 0.05 µg/mL (≈ 0.143 µM) |
| CC1Sc2c(C(=O)O)c(=O)c3cc(F)c(N4CCNCC4)cc3n21 (stereo in doubt; 29l) [ULIFLOXACIN] | – | – | – | – | – | – | – | 0.78 µg/mL (≈ 2.23 µM) | 0.39 µg/mL (≈ 1.12 µM) | 0.78 µg/mL (≈ 2.23 µM) | 3.13 µg/mL (≈ 8.96 µM) | 1.56 µg/mL (≈ 4.46 µM) | 0.2 µg/mL (≈ 0.572 µM) | 3.13 µg/mL (≈ 8.96 µM) |
| Cl.O.O=C(O)c1c2n(c3cc(N4CCNCC4)c(F)cc3c1=O)CS2 | 0.1 µg/mL | 0.05 µg/mL | 0.025 µg/mL | 25 µg/mL | 0.78 µg/mL | 0.05 µg/mL | 0.1 µg/mL | – | – | – | – | – | – | – |
| O=C(O)c1c2n(c3cc(N4CCNCC4)c(Cl)cc3c1=O)CS2 | 0.39 µg/mL (≈ 1.11 µM) | 0.2 µg/mL (≈ 0.568 µM) | 0.1 µg/mL (≈ 0.284 µM) | 6.25 µg/mL (≈ 17.8 µM) | 6.25 µg/mL (≈ 17.8 µM) | 0.2 µg/mL (≈ 0.568 µM) | 0.2 µg/mL (≈ 0.568 µM) | – | – | – | – | – | – | – |
| CC1Sc2c(C(=O)O)c(=O)c3cc(Cl)c(N4CCNCC4)cc3n21 (configuration not stated) | 0.05 µg/mL (≈ 0.137 µM) | 0.025 µg/mL (≈ 0.0683 µM) | 0.0125 µg/mL (≈ 0.0342 µM) | 1.56 µg/mL (≈ 4.26 µM) | 1.56 µg/mL (≈ 4.26 µM) | 0.1 µg/mL (≈ 0.273 µM) | 0.1 µg/mL (≈ 0.273 µM) | – | – | – | – | – | – | – |
